Measurements as given in ChEMBL document CHEMBL3124806, “Imidazopyridine-fused [1,3]-diazepinones: synthesis and antiproliferative activity” (Eur J Med Chem, 2014).
Calls of active or inactive are those of the source. No cut-off for these calls is given here.

Key:
[1] = test system: MDA-MB-435; test: Induction of apoptosis in human MDA-MB-435 cells assessed as nuclei fragmentation at 5 uM after 20 hrs by Hoechst 33342 staining-based phase-contrast microscopy; assay type: functional, cell-based
[2] = target: Cyclin-dependent kinase 2 (Homo sapiens) (UniProt P24941); test: Inhibition of human CDK2 at 10 uM
Procedure, shortened: (§1)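 Kinase selectivity panel of 19 protein tyrosine kinases and 30 serine/threonine kinases, run by a contract lab (CEREP). Each compound was tested at a single dose of 10 μM in duplicate.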

[3] = test system: SNB-75; test: Cytotoxicity against human SNB75 cells after 48 hrs by SRB assay; assay type: functional; conditions: SNB-75, 48 h
Procedure, shortened: (§2)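 NCI-60 five-dose mode on the full human tumour line panel. Concentrations ran from 100 to 0.01 µM with 48 h continuous exposure. Growth was estimated by SRB protein staining against untreated controls, and IC50 values were derived from the dose–response.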

[4] = target: Mitogen-activated protein kinase kinase kinase kinase 4 (Homo sapiens) (UniProt O95819); test: Inhibition of human HGK at 10 uM; procedure, shortened: as §1
[5] = test system: RXF 393; test: Cytotoxicity against human RXF393 cells after 48 hrs by SRB assay; assay type: functional; conditions: RXF 393, 48 h
Procedure, shortened: (§3)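 NCI-60 five-dose screen: cells exposed continuously for 48 h across 100 to 0.01 µM. Growth or viability estimated by sulforhodamine B protein staining, read spectrophotometrically against untreated controls; IC50 taken from the dose-response.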

[6] = test system: NCI-H226; test: Cytotoxicity against human NCI-H226 cells after 48 hrs by SRB assay; assay type: functional; conditions: NCI-H226, 48 h; procedure, shortened: as §3
[7] = test system: MOLT-4; test: Cytotoxicity against human MOLT4 cells after 48 hrs by SRB assay; assay type: functional; conditions: MOLT-4, 48 h; procedure, shortened: as §3
[8] = test system: RPMI-8226; test: Cytotoxicity against human RPMI8226 cells after 48 hrs by SRB assay; assay type: functional; conditions: RPMI-8226, 48 h; procedure, shortened: as §3
[9] = test system: MDA-MB-231; test: Cytotoxicity against human MDA-MB-231 cells after 48 hrs by SRB assay; assay type: functional; conditions: MDA-MB-231, 48 h; procedure, shortened: as §3
[10] = test system: SK-MEL-5; test: Cytotoxicity against human SK-MEL-5 cells after 48 hrs by SRB assay; assay type: functional; conditions: SK-MEL-5, 48 h; procedure, shortened: as §2
[11] = test system: HL-60(TB); test: Cytotoxicity against human HL-60(TB) cells after 48 hrs by SRB assay; assay type: functional; conditions: HL-60, 48 h
Procedure, shortened: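 NCI-60 human tumour cell line panel; continuous 48 h exposure to five concentrations from 100 to 0.01 µM. Cell growth was read spectrophotometrically by sulforhodamine B protein staining against untreated controls, and […] was taken from the dose–response.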

[12] = test system: MDA-MB-435; test: Induction of apoptosis in human MDA-MB-435 cells assessed as chromatin condensation at 5 uM after 20 hrs by Hoechst 33342 staining-based phase-contrast microscopy; assay type: functional, cell-based
[13] = test system: HT-29; test: Cytotoxicity against human HT-29 cells after 48 hrs by SRB assay; assay type: functional; conditions: HT-29, 48 h
Procedure, shortened: (§4)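 NCI-60 five-dose testing, 100 to 0.01 µM, under a 48 h continuous-exposure protocol. Growth estimated by SRB protein assay, read spectrophotometrically against untreated controls; IC50 derived from the dose-response.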

[14] = test system: CAKI-1; test: Cytotoxicity against human Caki1 cells after 48 hrs by SRB assay; assay type: functional; conditions: CAKI-1, 48 h; procedure, shortened: as §4
[15] = test system: LOX IMVI; test: Cytotoxicity against human LOXIMVI cells after 48 hrs by SRB assay; assay type: functional; procedure, shortened: as §4
[16] = test system: MDA-MB-435; test: Cytotoxicity against human MDA-MB-435 cells after 48 hrs by MTT assay; assay type: functional, cell-based; conditions: MDA-MB-435, 48 h
Procedure, shortened: (§5)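 Melanoma lines grown at 37 °C in humidified 5% CO2: MDA-MB-435 in DMEM/Ham's F12 1:1 with 10% FCS and antibiotics, SK-MEL-2 in RPMI-1640 with 10% FCS. Cells plated 24 h, then exposed 48 h to 100–0.01 µM (dilutions from fresh 100 µM stock in medium). MTT 0.5 mg/mL added for 4 h, crystals dissolved in EtOH/DMSO 1:1, absorbance read at 540 nm. Mean ± SD of three independent experiments.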

[17] = test system: TK-10; test: Cytotoxicity against human TK10 cells after 48 hrs by SRB assay; assay type: functional; conditions: TK-10, 48 h; procedure, shortened: as §2
[18] = test system: MCF7; test: Cytotoxicity against human MCF7 cells after 48 hrs by SRB assay; assay type: functional; conditions: MCF7, 48 h; procedure, shortened: as §4
[19] = test system: OVCAR-8; test: Cytotoxicity against human OVCAR8 cells after 48 hrs by SRB assay; assay type: functional; conditions: OVCAR-8, 48 h; procedure, shortened: as §3
[20] = test system: MDA-MB-435; test: Cytotoxicity against human MDA-MB-435 cells assessed as cell growth at 10 uM after 48 hrs by MTT assay relative to untreated control; assay type: functional; conditions: MDA-MB-435, 48 h, read-out: Activity; procedure, shortened: as §5
[21] = test system: 786-0; test: Cytotoxicity against human […] cells after 48 hrs by SRB assay; assay type: functional; conditions: 786-0, 48 h; procedure, shortened: as §4
[22] = test system: SW-620; test: Cytotoxicity against human SW620 cells after 48 hrs by SRB assay; assay type: functional; conditions: SW-620, 48 h; procedure, shortened: as §2
[23] = test system: HOP-92; test: Cytotoxicity against human HOP92 cells after 48 hrs by SRB assay; assay type: functional; conditions: HOP-92, 48 h; procedure, shortened: as §4
[24] = test system: T47D; test: Cytotoxicity against human T47D cells after 48 hrs by SRB assay; assay type: functional; procedure, shortened: as §2
[25] = test system: UACC-62; test: Cytotoxicity against human UACC62 cells after 48 hrs by SRB assay; assay type: functional; conditions: UACC-62, 48 h; procedure, shortened: as §2
[26] = test system: K562; test: Cytotoxicity against human K562 cells after 48 hrs by SRB assay; assay type: functional; conditions: K562, 48 h; procedure, shortened: as §4
[27] = target: Glycogen synthase kinase-3 beta (Homo sapiens) (UniProt P49841); test: Inhibition of human GSK3 beta at 10 uM; procedure, shortened: as §1
[28] = test system: KM12; test: Cytotoxicity against human KM12 cells after 48 hrs by SRB assay; assay type: functional; conditions: KM12, 48 h; procedure, shortened: as §4
[29] = read-out: LC50 (the source's name)

Chain of Glycogen synthase kinase-3 beta (Homo sapiens) (P49841 whole entry, looked up): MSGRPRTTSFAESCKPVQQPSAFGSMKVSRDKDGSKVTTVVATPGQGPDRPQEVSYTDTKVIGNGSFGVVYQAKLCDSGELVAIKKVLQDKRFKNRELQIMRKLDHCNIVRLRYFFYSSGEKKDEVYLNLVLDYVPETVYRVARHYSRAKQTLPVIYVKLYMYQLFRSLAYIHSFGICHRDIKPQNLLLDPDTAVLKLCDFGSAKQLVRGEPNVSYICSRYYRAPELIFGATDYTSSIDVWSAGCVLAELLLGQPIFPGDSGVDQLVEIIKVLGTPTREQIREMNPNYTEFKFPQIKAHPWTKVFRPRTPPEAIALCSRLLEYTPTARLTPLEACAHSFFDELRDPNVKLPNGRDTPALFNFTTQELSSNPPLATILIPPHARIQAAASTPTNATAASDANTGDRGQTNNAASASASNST
Chain of Mitogen-activated protein kinase kinase kinase kinase 4 (Homo sapiens) (O95819 2-1239 limits assumed): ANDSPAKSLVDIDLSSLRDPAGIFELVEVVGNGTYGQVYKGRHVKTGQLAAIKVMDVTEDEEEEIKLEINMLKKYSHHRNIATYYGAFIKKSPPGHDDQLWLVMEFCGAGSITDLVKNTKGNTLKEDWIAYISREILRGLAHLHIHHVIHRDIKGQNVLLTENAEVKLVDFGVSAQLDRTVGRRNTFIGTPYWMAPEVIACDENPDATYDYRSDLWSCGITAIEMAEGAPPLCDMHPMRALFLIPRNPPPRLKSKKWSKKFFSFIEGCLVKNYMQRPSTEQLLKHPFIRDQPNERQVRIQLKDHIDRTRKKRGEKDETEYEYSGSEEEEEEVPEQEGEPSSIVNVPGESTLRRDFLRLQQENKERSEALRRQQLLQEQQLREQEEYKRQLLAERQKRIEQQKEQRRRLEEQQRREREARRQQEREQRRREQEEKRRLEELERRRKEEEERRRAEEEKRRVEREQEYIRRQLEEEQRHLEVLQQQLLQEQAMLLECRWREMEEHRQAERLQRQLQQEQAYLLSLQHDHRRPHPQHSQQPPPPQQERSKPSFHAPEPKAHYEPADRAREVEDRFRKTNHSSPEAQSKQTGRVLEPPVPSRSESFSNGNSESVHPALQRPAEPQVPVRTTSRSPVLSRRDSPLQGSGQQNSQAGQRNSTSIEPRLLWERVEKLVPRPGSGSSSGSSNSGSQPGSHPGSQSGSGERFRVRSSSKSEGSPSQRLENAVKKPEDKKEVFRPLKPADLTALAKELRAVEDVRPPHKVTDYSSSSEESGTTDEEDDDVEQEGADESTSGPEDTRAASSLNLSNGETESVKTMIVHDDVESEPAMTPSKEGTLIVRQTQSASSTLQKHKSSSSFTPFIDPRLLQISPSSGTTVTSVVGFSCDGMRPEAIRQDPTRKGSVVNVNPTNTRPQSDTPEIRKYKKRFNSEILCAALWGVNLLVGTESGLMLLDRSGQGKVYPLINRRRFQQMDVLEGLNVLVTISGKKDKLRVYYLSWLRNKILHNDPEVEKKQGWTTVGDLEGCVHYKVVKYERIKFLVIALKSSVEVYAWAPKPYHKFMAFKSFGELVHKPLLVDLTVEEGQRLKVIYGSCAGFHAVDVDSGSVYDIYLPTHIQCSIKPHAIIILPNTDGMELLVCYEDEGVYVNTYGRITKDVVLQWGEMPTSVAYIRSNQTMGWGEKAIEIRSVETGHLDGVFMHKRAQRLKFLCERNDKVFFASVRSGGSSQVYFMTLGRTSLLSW

## C[C@@H]1NC(c2ccc(Br)cc2)=Nc2nc3ccccn3c2C1=O
[1]
  Activity: Active
[2]
  inhibition: inactive
[3]
  GI50: 0.7 µM
  TGI: 7.06 µM
[3]; [29]
  CC50: > 100 µM
[4]
  inhibition: 50%
[5]
  GI50: 10.2 µM
  TGI: 51.8 µM
[5]; [29]
  CC50: > 100 µM
[6]
  GI50: 14.7 µM
  TGI: > 100 µM
[6]; [29]
  CC50: > 100 µM
[7]
  GI50: 12.8 µM
  TGI: > 100 µM
[7]; [29]
  CC50: > 100 µM
[8]
  GI50: 7.31 µM
  TGI: > 100 µM
[8]; [29]
  CC50: > 100 µM
[9]
  GI50: 6.08 µM
  TGI: > 100 µM
[9]; [29]
  CC50: > 100 µM
[10]
  GI50: 2.24 µM
  TGI: 40.5 µM
[10]; [29]
  CC50: > 100 µM
[11]
  GI50: 6.49 µM
  TGI: > 100 µM
[11]; [29]
  CC50: > 100 µM
[12]
  Activity: Active
[13]
  GI50: 3.73 µM
  TGI: > 100 µM
[13]; [29]
  CC50: > 100 µM
[14]
  GI50: 3.09 µM
  TGI: > 100 µM
[14]; [29]
  CC50: > 100 µM
[15]
  GI50: 6.34 µM
  TGI: > 100 µM
[15]; [29]
  CC50: > 100 µM
[16]
  IC50: 1.7 µM
[17]
  GI50: 21 µM
  TGI: > 100 µM
[17]; [29]
  CC50: > 100 µM
[18]
  GI50: 2.99 µM
  TGI: > 100 µM
[18]; [29]
  CC50: > 100 µM
[19]
  GI50: 17 µM
  TGI: > 100 µM
[19]; [29]
  CC50: > 100 µM
[20]
  growth at 10 µM: -15%
[21]
  GI50: 28.3 µM
  TGI: > 100 µM
[21]; [29]
  CC50: > 100 µM
[22]
  GI50: 3.75 µM
  TGI: > 100 µM
[22]; [29]
  CC50: > 100 µM
[23]
  GI50: 1.16 µM
  TGI: 22.9 µM
[23]; [29]
  CC50: > 100 µM
[24]
  GI50: 46.2 µM
  TGI: > 100 µM
[24]; [29]
  CC50: > 100 µM
[25]
  GI50: 4.35 µM
  TGI: > 100 µM
[25]; [29]
  CC50: > 100 µM
[26]
  GI50: 4.13 µM
  TGI: > 100 µM
[26]; [29]
  CC50: > 100 µM
[27]
  inhibition: inactive
[28]
  GI50: 3.39 µM
  TGI: > 100 µM
[28]; [29]
  CC50: > 100 µM
